What was measured:
Assay in all cases: activity assay, unused NAD+ converted to a fluorescent compound
Type in all cases: biochemical
PARP4 = molecular target: T1, PARP4 (Homo sapiens, UniProt Q9UKK3)
T1 sequence (Q9UKK3 242-573 limits assumed): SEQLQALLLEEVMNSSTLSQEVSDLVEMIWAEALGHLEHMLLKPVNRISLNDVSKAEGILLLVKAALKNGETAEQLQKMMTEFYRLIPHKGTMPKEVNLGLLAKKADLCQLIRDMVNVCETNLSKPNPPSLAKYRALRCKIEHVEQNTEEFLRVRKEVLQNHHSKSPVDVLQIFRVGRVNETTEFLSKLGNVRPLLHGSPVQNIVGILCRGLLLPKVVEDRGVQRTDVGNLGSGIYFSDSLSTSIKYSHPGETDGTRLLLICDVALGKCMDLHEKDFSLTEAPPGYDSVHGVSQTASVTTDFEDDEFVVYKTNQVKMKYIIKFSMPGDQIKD
Outline: (§1)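 PARP3 or PARP4 was expressed as an N-terminal His-tag construct in E. coli Rosetta2 (DE3) in autoinduction TB medium, overnight at 18 °C. It was purified by Ni-affinity followed by size-exclusion chromatography. Activity was read by converting residual NAD+ to a fluorescent product. Inhibitor was tested as half-log dilutions, with reactions in quadruplicate. IC50 was fitted with a four-variable sigmoidal dose–response curve.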

PARP16 = molecular target: T2, PARP16 (Homo sapiens, UniProt Q8N5Y8)
T2 sequence (Q8N5Y8 5-279 limits assumed): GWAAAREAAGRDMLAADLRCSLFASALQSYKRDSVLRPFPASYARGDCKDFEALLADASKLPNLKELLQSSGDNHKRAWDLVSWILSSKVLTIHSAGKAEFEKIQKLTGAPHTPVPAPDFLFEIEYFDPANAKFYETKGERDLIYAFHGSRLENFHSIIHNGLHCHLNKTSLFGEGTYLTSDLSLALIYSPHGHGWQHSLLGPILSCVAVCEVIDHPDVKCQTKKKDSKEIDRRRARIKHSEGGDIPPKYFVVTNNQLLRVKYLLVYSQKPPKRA
Outline: (§2)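 Human PARP12 or PARP16 carrying an N-terminal His tag was expressed in E. coli Rosetta2 (DE3) in autoinduction TB medium, overnight at 18 °C. It was purified by Ni-affinity and size-exclusion chromatography, then the His tag was cleaved with TEV protease. Unused NAD+ was converted to a fluorescent compound. Test compound was given in half-log dilutions, in quadruplicate. IC50 came from a four-variable sigmoidal dose–response fit.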

PARP3 = molecular target: T3, PARP3 (Homo sapiens, UniProt Q9Y6F1)
T3 sequence (Q9Y6F1 1-533): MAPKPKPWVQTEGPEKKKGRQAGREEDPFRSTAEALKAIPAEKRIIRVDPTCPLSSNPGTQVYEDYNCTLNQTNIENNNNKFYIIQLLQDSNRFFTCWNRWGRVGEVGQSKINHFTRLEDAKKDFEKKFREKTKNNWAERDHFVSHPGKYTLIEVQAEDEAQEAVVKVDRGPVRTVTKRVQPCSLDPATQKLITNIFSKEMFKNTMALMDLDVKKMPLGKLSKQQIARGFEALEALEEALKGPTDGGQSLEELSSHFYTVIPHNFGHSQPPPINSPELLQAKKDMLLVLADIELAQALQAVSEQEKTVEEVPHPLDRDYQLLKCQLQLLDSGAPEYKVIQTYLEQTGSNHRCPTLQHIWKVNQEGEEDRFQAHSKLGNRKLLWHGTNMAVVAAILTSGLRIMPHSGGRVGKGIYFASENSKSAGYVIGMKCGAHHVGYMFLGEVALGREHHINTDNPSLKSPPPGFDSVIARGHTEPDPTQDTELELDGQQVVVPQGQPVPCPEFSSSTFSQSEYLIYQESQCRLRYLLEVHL
Outline: as §1

PARP12 = molecular target: T4, PARP12 (Homo sapiens, UniProt Q9H0J9)
T4 sequence (Q9H0J9 489-684 limits assumed): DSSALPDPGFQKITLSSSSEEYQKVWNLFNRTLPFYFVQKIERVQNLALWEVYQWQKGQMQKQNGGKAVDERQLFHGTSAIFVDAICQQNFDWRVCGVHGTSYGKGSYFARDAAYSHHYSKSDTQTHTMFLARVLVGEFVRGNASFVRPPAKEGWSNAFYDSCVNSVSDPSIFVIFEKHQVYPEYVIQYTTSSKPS
Outline: as §2

Compound	IC50 (PARP4)	IC50 (PARP16)	IC50 (PARP3)	IC50 (PARP12)
N#Cc1ccc(Oc2ccc(C(N)=O)cc2)cc1 [compound 10, 4‐(4‐cyanophenoxy)benzamide]	> 100 µM	> 10 µM	> 100 µM	> 10 µM
NC(=O)c1ccc(Oc2cccc(C(N)=O)c2)cc1 [compound 20, 3‐(4‐carbamoylphenoxy)benzamide]	7 µM	> 10 µM	> 100 µM	> 10 µM

Reference: paper PMC8485830 (ChemistryOpen, 2021)
